Laboratory results reported in ChEMBL document CHEMBL1177801, “Structure-based design and synthesis of pyrrole derivatives as MEK inhibitors” (Bioorg Med Chem Lett, 2010).
Activity calls are given as the source filed them. No cut-off for these calls is given here.

What was measured:
COLO 205 = assay: Cytotoxicity against human COLO205 cells expressing b-Raf V600E mutant after 72 hrs by MTS assay; type: functional, cell-based; settings: COLO 205, 72 h
Procedure, shortened: (§1)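 Human BRAF(V600E) line seeded at 3000–10,000 cells per 96 well, allowed 16 h at 37 °C in humidified 5% CO2. Then exposed 72 h to an eleven-point compound dilution in duplicate. NADH measured by MTS tetrazolium conversion, read at OD 490 nm. EC50 taken from compound concentration vs total NADH.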

[1] = Half life in human liver microsomes; type: ADME, Microsome
[2] = target: Dual specificity mitogen-activated protein kinase kinase 1 (Homo sapiens, UniProt Q02750); assay: Inhibition of MEK1 by cascade assay method
Chain of Dual specificity mitogen-activated protein kinase kinase 1 (Q02750 whole entry): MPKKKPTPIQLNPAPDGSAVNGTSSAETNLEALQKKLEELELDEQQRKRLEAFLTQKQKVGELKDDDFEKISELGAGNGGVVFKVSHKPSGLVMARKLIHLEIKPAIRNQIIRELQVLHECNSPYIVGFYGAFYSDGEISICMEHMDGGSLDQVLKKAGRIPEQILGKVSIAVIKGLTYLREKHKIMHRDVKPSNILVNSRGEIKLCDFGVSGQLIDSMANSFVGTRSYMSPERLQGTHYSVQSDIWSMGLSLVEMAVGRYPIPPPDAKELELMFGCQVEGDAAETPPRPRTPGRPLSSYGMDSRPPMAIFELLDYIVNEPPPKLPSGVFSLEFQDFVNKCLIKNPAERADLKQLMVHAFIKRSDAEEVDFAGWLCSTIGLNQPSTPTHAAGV
Procedure, shortened: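 Cascade format, compounds serially diluted in DMSO, then in 50 mM HEPES pH 7.3, 10 mM NaCl, 10 mM MgCl2, 0.01% Brij35, 1 mM DTT. Reaction started with 1 nM MEK1 and 400 µM ATP (also run at 10 µM). Product read by IMAP fluorescence polarization. IC50 fitted with standard models.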

A-375 = assay: Cytotoxicity against human A375 cells expressing b-Raf V600E mutant after 72 hrs by MTS assay; type: functional, cell-based; settings: A-375, 72 h; procedure, shortened: as §1
[3] = Half life in rat liver microsomes; type: ADME, Microsome
[4] = target: Tyrosine-protein kinase SYK (Homo sapiens) (UniProt P43405); assay: Inhibition of Syk at 10 uM
[5] = target: Cyclin-dependent kinase 2/cyclin A (Homo sapiens) (UniProt P24941+P20248+P78396); assay: Inhibition of CDK2/cyclinA at 10 uM; type: protein-complex assay
[6] = target: Serine/threonine-protein kinase PLK3 (Homo sapiens) (UniProt Q9H4B4); assay: Inhibition of PLK3 at 10 uM
[7] = target: Calcium/calmodulin-dependent protein kinase type 1D (Homo sapiens) (UniProt Q8IU85); assay: Inhibition of CamK1delta at 10 uM
[8] = target: Tyrosine-protein kinase ABL1 (Homo sapiens) (UniProt P00519); assay: Inhibition of Abl1 at 10 uM
Chain of Tyrosine-protein kinase ABL1 (Homo sapiens) (P00519 whole entry): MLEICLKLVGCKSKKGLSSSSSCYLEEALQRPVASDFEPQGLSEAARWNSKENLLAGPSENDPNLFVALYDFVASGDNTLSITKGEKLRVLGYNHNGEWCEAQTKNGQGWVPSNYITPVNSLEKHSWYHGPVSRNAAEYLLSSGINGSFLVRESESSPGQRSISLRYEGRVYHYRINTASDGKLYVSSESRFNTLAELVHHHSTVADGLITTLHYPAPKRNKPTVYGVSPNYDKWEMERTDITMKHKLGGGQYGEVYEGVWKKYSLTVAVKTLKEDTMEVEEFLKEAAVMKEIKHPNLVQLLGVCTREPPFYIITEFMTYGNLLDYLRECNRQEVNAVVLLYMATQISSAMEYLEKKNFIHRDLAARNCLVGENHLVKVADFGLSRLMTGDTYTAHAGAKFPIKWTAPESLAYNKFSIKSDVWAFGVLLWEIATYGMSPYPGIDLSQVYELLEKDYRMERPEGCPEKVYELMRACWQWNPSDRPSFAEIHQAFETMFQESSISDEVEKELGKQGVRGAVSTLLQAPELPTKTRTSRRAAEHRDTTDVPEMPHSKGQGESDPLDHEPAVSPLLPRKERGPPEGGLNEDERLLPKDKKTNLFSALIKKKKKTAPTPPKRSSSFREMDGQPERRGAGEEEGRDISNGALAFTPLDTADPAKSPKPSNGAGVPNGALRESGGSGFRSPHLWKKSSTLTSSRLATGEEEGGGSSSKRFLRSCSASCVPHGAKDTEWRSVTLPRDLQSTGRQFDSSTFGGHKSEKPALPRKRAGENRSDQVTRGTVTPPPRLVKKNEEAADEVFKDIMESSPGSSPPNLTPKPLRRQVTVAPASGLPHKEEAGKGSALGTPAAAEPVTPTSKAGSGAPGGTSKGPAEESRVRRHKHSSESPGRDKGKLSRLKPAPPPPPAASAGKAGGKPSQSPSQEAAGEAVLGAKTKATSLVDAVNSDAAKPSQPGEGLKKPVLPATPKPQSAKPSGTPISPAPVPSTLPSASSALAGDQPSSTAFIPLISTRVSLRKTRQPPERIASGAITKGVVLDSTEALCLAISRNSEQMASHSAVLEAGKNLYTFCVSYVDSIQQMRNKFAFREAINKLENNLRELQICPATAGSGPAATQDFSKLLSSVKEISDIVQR

[9] = target: Platelet-derived growth factor receptor beta (Homo sapiens) (UniProt P09619); assay: Inhibition of PDGFRbeta at 10 uM
Chain of Platelet-derived growth factor receptor beta (Homo sapiens) (P09619 whole entry): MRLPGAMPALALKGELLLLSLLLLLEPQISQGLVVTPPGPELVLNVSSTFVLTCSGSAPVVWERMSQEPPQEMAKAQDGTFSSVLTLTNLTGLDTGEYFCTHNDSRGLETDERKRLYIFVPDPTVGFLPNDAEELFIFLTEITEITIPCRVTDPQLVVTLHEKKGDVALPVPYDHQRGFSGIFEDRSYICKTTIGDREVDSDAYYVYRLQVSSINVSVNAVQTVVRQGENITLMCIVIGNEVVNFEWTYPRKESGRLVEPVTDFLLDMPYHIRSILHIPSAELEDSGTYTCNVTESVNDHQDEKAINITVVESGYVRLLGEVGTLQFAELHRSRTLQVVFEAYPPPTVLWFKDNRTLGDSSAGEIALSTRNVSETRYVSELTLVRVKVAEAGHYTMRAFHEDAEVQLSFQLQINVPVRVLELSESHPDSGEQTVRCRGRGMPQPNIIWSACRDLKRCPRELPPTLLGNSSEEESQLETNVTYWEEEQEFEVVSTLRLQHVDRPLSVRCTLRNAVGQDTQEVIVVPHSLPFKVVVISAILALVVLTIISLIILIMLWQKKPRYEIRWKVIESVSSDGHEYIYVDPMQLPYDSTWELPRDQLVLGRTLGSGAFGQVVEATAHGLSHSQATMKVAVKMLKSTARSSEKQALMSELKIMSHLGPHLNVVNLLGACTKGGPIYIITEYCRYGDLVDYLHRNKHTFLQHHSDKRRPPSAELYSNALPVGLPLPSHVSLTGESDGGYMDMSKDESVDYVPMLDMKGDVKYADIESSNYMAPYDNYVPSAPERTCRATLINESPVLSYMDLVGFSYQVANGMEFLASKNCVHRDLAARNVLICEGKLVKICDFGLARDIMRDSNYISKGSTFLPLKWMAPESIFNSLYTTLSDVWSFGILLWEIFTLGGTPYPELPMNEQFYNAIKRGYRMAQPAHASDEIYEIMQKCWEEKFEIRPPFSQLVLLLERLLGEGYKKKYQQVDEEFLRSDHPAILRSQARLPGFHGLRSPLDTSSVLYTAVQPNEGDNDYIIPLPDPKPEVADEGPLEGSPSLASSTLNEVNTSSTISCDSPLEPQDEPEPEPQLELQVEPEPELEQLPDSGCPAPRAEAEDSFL

[10] = target: 3-phosphoinositide-dependent protein kinase 1 (PDPK1) (Homo sapiens) (UniProt O15530); assay: Inhibition of PDK1 at 10 uM
[11] = target: Angiopoietin-1 receptor (Homo sapiens) (UniProt Q02763); assay: Inhibition of Tie2 at 10 uM
[12] = target: Mitogen-activated protein kinase 14 (Homo sapiens) (UniProt Q16539); assay: Inhibition of P38alpha at 10 uM
[13] = target: RAF proto-oncogene serine/threonine-protein kinase (Homo sapiens) (UniProt P04049); assay: Inhibition of c-RAF at 10 uM
[14] = target: Proto-oncogene tyrosine-protein kinase Src (Homo sapiens) (UniProt P12931); assay: Inhibition of c-SRC at 10 uM
Chain of Proto-oncogene tyrosine-protein kinase Src (Homo sapiens) (P12931 2-536 limits assumed): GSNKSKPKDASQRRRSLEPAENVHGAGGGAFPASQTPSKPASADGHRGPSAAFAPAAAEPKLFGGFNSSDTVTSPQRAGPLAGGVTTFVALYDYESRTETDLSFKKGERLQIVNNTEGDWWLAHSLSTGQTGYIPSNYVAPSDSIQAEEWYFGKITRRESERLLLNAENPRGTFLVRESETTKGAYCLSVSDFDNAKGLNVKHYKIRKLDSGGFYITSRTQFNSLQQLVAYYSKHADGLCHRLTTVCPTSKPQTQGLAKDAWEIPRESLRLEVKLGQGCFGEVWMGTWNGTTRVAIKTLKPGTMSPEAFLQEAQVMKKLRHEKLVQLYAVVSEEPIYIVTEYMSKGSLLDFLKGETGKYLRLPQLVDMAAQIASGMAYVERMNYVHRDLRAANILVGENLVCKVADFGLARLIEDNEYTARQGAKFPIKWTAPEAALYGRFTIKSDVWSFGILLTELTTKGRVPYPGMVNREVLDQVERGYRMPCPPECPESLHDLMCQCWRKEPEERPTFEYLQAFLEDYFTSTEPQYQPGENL

[15] = target: RAC-gamma serine/threonine-protein kinase (Homo sapiens) (UniProt Q9Y243); assay: Inhibition of AKT3 at 10 uM
Chain of RAC-gamma serine/threonine-protein kinase (Homo sapiens) (Q9Y243 whole entry): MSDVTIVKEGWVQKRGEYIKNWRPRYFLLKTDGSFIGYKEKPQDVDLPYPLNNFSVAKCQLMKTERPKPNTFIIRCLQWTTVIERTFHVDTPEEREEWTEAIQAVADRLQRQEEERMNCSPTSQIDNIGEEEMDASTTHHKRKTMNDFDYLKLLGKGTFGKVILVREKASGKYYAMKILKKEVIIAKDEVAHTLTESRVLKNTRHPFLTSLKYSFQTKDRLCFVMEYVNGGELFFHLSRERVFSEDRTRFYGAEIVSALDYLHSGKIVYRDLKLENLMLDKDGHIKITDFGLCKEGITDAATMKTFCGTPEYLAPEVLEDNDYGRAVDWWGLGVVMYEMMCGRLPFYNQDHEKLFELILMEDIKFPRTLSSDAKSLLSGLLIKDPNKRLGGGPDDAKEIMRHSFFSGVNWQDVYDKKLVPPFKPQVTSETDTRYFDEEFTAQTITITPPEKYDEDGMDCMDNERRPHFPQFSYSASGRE

[16] = target: Glycogen synthase kinase-3 beta (Homo sapiens) (UniProt P49841); assay: Inhibition of GSK3-beta at 10 uM
[17] = target: Epidermal growth factor receptor (Homo sapiens) (UniProt P00533); assay: Inhibition of EGFR at 10 uM
[18] = target: Insulin receptor (Homo sapiens) (UniProt P06213); assay: Inhibition of insulin receptor at 10 uM
[19] = target: Protein kinase C alpha type (Homo sapiens) (UniProt P17252); assay: Inhibition of PKCalpha at 10 uM
[20] = target: Hepatocyte growth factor receptor (Homo sapiens) (UniProt P08581); assay: Inhibition of c-Met at 10 uM
Chain of Hepatocyte growth factor receptor (Homo sapiens) (P08581 whole entry): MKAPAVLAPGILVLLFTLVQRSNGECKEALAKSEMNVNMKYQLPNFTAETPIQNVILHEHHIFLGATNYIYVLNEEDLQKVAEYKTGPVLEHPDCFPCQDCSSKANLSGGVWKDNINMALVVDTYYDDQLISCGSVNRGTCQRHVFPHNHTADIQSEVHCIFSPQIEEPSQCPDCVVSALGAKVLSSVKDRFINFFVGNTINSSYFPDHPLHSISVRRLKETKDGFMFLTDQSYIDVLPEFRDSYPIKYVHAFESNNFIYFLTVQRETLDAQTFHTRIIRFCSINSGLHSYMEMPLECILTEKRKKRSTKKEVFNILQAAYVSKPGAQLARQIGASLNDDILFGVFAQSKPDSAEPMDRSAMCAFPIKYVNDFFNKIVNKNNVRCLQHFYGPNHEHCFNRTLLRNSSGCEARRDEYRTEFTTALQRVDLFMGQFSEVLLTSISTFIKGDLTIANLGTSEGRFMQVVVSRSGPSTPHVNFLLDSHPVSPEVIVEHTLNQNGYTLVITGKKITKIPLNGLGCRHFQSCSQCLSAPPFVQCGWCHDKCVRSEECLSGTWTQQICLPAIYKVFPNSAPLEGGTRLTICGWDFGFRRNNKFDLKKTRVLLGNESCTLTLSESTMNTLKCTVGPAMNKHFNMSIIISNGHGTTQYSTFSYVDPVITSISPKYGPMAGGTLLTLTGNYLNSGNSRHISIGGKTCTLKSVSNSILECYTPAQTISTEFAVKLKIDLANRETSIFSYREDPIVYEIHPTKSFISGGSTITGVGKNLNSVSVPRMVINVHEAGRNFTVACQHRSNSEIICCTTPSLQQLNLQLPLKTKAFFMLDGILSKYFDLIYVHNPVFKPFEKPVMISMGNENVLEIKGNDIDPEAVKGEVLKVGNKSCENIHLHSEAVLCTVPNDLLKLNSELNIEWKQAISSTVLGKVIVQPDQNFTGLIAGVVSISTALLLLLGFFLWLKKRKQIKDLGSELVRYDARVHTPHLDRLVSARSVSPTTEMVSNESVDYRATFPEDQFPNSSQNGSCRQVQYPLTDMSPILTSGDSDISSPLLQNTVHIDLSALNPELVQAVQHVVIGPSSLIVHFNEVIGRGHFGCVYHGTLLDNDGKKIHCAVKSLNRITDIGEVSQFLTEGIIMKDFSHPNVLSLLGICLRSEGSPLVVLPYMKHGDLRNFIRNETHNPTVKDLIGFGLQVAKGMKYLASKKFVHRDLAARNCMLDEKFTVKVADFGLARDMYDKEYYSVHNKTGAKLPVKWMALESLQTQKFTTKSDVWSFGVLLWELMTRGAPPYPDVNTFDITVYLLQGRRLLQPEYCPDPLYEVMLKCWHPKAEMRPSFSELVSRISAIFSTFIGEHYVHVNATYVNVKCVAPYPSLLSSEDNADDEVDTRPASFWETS

[21] = target: T1, Tyrosine-protein kinase JAK3 (Homo sapiens) (UniProt P52333); assay: Inhibition of JAK3 at 10 uM
T1 sequence (whole entry): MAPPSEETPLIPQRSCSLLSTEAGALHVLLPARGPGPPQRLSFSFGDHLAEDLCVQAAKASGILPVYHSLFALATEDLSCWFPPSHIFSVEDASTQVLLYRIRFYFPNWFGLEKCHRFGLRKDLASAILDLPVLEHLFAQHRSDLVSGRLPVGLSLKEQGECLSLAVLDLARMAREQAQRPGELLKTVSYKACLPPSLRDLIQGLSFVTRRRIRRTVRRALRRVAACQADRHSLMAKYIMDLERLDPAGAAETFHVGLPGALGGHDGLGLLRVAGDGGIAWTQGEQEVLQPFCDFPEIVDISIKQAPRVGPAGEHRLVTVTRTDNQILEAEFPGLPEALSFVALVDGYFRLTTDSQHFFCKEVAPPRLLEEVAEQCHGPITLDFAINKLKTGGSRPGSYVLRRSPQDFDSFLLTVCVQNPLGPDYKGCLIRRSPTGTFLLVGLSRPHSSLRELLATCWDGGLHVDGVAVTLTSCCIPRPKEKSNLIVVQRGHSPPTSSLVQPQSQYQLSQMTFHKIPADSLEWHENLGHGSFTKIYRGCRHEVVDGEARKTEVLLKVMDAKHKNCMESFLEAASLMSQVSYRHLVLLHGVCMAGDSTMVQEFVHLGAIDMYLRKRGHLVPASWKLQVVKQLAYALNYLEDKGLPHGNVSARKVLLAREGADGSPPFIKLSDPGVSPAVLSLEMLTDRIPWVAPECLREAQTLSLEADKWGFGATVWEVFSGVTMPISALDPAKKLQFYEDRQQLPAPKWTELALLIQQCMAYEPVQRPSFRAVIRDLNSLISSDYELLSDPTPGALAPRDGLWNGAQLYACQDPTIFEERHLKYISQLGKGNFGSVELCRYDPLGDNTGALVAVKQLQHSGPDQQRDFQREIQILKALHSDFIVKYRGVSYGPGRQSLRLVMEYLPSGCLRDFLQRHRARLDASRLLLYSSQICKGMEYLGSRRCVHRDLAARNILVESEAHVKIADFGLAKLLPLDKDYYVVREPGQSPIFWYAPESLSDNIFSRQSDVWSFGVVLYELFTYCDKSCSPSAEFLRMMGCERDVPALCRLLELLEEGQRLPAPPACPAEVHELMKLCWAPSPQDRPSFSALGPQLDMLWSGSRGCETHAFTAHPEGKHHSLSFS

[22] = Clearance in rat at 1 mg/kg, iv and 5 mg/kg, po; type: ADME, organism-based; settings: in vivo
[23] = Mean residence time in rat at 1 mg/kg, iv; type: ADME, organism-based; parameters: dose 1 mg/kg, route intravenous; settings: in vivo
[24] = Oral bioavailability in rat at 5 mg/kg; type: ADME, organism-based; settings: in vivo
[25] = Mean residence time in rat at 5 mg/kg, po; type: ADME, organism-based; parameters: dose 5 mg/kg, route oral; settings: in vivo
[26] = Volume of distribution at steady state in rat at 1 mg/kg, iv and 5 mg/kg, po; type: ADME, organism-based; settings: in vivo, read-out: Vdss

## CC(=O)c1c(F)c(C(=O)NOC[C@@H](O)CO)c(Nc2ccc(I)cc2F)n1C
COLO 205
  EC50: 58 nM
[1]
  half-life: 115 min
[2]
  IC50: 19 nM
A-375
  EC50: 48 nM
[3]
  half-life: 49 min

## CC(=O)n1cc(Nc2ccc(I)cc2F)c(C(=O)O)c1
COLO 205
  EC50: > 50000 nM
[1]
  half-life: 29 min
[2]
  IC50: 220 nM
[3]
  half-life: 20 min

## CC(=O)c1cc(C(=O)NOC(CO)CO)c(Nc2ccc(I)cc2F)n1C
COLO 205
  EC50: 20 nM
[1]
  half-life: 90 min
[2]
  IC50: 19 nM
A-375
  EC50: 33 nM
[3]
  half-life: 16 min

## CC(=O)c1cc(C(=O)NCCCO)c(Nc2ccc(I)cc2F)n1C
COLO 205
  EC50: 128 nM
[1]
  half-life: 95 min
[2]
  IC50: 90 nM
A-375
  EC50: 313 nM
[3]
  half-life: 10 min

## CC(=O)c1cc(C(=O)N2CC[C@@H](O)C2)c(Nc2ccc(I)cc2F)n1C
[4]
  inhibition: inactive
[5]
  inhibition: inactive
[6]
  inhibition: inactive
[7]
  inhibition: inactive
[8]
  inhibition: inactive
[9]
  inhibition: inactive
[10]
  inhibition: inactive
COLO 205
  EC50: 84 nM
[11]
  inhibition: inactive
[12]
  inhibition: inactive
[1]
  half-life: 14 min
[13]
  inhibition: inactive
[14]
  inhibition: inactive
[2]
  IC50: 13 nM
[15]
  inhibition: inactive
[16]
  inhibition: inactive
[17]
  inhibition: inactive
A-375
  EC50: 127 nM
[3]
  half-life: 9 min
[18]
  inhibition: inactive
[19]
  inhibition: inactive
[20]
  inhibition: inactive
[21]
  inhibition: inactive

## CC(=O)c1cc(C(=O)NOC[C@@H](O)CO)c(Nc2ccc(I)cc2F)n1C
COLO 205
  EC50: 11 nM
[1]
  half-life: 150 min
[2]
  IC50: 11 nM
A-375
  EC50: 17 nM
[3]
  half-life: 68 min

## CC(=O)c1c(Cl)c(C(=O)NOC[C@H](O)CO)c(Nc2ccc(I)cc2F)n1C
[22]
  clearance: 7.1 mL/min/kg
COLO 205
  EC50: 23 nM
[23]
  MRT: 51 min
[24]
  bioavailability: 40%
[1]
  half-life: 52 min
[2]
  IC50: 32 nM
[25]
  MRT: 246 min
[26]
  Vd: 0.361 L/kg
A-375
  EC50: 46 nM
[3]
  half-life: 23 min

## CC(=O)c1c(Cl)c(C(=O)NOC[C@@H](O)CO)c(Nc2ccc(I)cc2F)n1C
COLO 205
  EC50: 18 nM
[1]
  half-life: 38 min
[2]
  IC50: 13 nM
A-375
  EC50: 29 nM
[3]
  half-life: 30 min

## CC(=O)c1cc(C(=O)NOCCO)c(Nc2ccc(I)cc2F)n1C
COLO 205
  EC50: 12 nM
[23]
  MRT: 55.8 min
[24]
  bioavailability: 46%
[1]
  half-life: 36 min
[25]
  MRT: 384 min
[26]
  Vd: 2.9 L/kg
A-375
  EC50: 14 nM
[3]
  half-life: 14 min

## CC(=O)c1cc(C(=O)N2CC(N)C2)c(Nc2ccc(I)cc2F)n1C
[4]
  inhibition: inactive
[5]
  inhibition: inactive
[6]
  inhibition: inactive
[7]
  inhibition: inactive
[8]
  inhibition: inactive
[9]
  inhibition: inactive
[10]
  inhibition: inactive
COLO 205
  EC50: 37 nM
[11]
  inhibition: inactive
[12]
  inhibition: inactive
[1]
  half-life: 55 min
[13]
  inhibition: inactive
[14]
  inhibition: inactive
[2]
  IC50: 7 nM
[15]
  inhibition: inactive
[16]
  inhibition: inactive
[17]
  inhibition: inactive
A-375
  EC50: 39 nM
[3]
  half-life: 64 min
[18]
  inhibition: inactive
[19]
  inhibition: inactive
[20]
  inhibition: inactive
[21]
  inhibition: inactive

## CC(=O)c1cc(C(=O)NOC[C@H](O)CO)c(Nc2ccc(I)cc2F)n1C
[22]
  clearance: 48 mL/min/kg
COLO 205
  EC50: 33 nM
[23]
  MRT: 43.2 min
[24]
  bioavailability: 19%
[1]
  half-life: > 200 min
[2]
  IC50: 20 nM
[25]
  MRT: 444 min
[26]
  Vd: 2.1 L/kg
A-375
  EC50: 36 nM
[3]
  half-life: 29 min

## CC(=O)n1cc(Nc2ccc(I)cc2F)c(C(=O)NOCCO)c1
COLO 205
  EC50: 3100 nM
[1]
  half-life: 3 min
[2]
  IC50: 11 nM
[3]
  half-life: 6 min

## CC(=O)c1c(Cl)c(C(=O)NOCCO)c(Nc2ccc(I)cc2F)n1C
COLO 205
  EC50: 7 nM
[1]
  half-life: 7 min
[2]
  IC50: 18 nM
A-375
  EC50: 28 nM
[3]
  half-life: 6 min

## CC(=O)c1cc(C(=O)O)c(Nc2ccc(I)cc2F)n1C
COLO 205
  EC50: 7100 nM
[1]
  half-life: 123 min
[2]
  IC50: 42 nM
A-375
  EC50: 2650 nM
[3]
  half-life: 7 min

## CC(=O)n1cc(C(=O)NOCCO)c(Nc2ccc(I)cc2F)c1C
COLO 205
  EC50: 10000 nM
[1]
  half-life: 8 min
[2]
  IC50: 20 nM
[3]
  half-life: 2 min

## CC(=O)c1cc(C(=O)NOCCCO)c(Nc2ccc(I)cc2F)n1C
COLO 205
  EC50: 104 nM
[1]
  half-life: 43 min
[2]
  IC50: 46 nM
A-375
  EC50: 176 nM
[3]
  half-life: 13 min

## CC(=O)c1cc(C(=O)N2CC(O)C2)c(Nc2ccc(I)cc2F)n1C
[4]
  inhibition: inactive
[5]
  inhibition: inactive
[6]
  inhibition: inactive
[7]
  inhibition: inactive
[8]
  inhibition: inactive
[9]
  inhibition: inactive
[10]
  inhibition: inactive
COLO 205
  EC50: 32 nM
[11]
  inhibition: inactive
[12]
  inhibition: inactive
[1]
  half-life: 15 min
[13]
  inhibition: inactive
[14]
  inhibition: inactive
[2]
  IC50: 30 nM
[15]
  inhibition: inactive
[16]
  inhibition: inactive
[17]
  inhibition: inactive
A-375
  EC50: 97 nM
[3]
  half-life: 13 min
[18]
  inhibition: inactive
[19]
  inhibition: inactive
[20]
  inhibition: inactive
[21]
  inhibition: inactive

## CC(=O)n1cc(C(=O)O)c(Nc2ccc(I)cc2F)c1C
COLO 205
  EC50: 21000 nM
[1]
  half-life: 29 min
[2]
  IC50: 72 nM
[3]
  half-life: 21 min

## CC(=O)c1c(F)c(C(=O)NOC[C@H](O)CO)c(Nc2ccc(I)cc2F)n1C
COLO 205
  EC50: 45 nM
[1]
  half-life: 107 min
[2]
  IC50: 29 nM
A-375
  EC50: 72 nM
[3]
  half-life: 28 min
